Data from ChEMBL document CHEMBL5653624 (Biochem Pharmacol, 2016).
The source made the active and inactive calls. The rule behind the calls is not given here.

Assays:
[1] = Cytotoxicity against HBE cells assessed as reduction in cell viability at 2 uM measured after 20 hrs by MTS assay; assay type: toxicity, cell-based; conditions: human
Outline: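 MTS viability assay. RAW 264.7 cells seeded at 25,000 cells/cm2; HBE and hASM cells at 70% confluency and serum-starved for 24 h. Exposure for 20 h with LPS/IFNγ stimulation. MTS reagent added for 1 h at 37 °C in the dark, absorbance read at 490 nm. LPS/IFNγ-stimulated cells without inhibitor set at 100%.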

[2] = system: RAW264.7; experiment: Antiinflammatory activity in mouse RAW264.7 cells assessed as effect on LPS/IFNgamma-induced TNFalpha gene expression at 1 uM preincubated for 20 hrs followed by LPS/IFNgamma stimulation and measured after 4 hrs by RT-qPCR analysis; assay type: functional, cell-based; conditions: time 24.0 hrs
Outline: (§1)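 RAW 264.7 macrophages in DMEM/10% FBS received 1 μM RGFP966 for 20 h, with LPS/IFNγ for the last 4 h. Washed with cold DPBS, total RNA isolated, integrity checked by 28S/18S. RT-qPCR by comparative Ct (2−ΔΔCt), fold change versus LPS/IFNγ control. Mean ± SD of 3–5 independent experiments.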

[3] = system: RAW264.7; experiment: Antiinflammatory activity in mouse RAW264.7 cells assessed as effect on LPS/IFNgamma-induced iNOS gene expression at 1 uM preincubated for 20 hrs followed by LPS/IFNgamma stimulation and measured after 4 hrs by RT-qPCR analysis; assay type: functional, cell-based; conditions: time 24.0 hrs; outline: as §1
[4] = system: HBE; experiment: Antiinflammatory activity in HBE cells assessed as effect on LPS/IFNgamma-induced TNFalpha gene expression at 2 uM […] by RT-qPCR analysis; assay type: functional, cell-based; conditions: Homo sapiens
Outline: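 HBE cells (passage 73–103) or immortalized hASM cells (2–3 donors, passage 27–35), serum-starved. Then 2 μM RGFP966 for 20 h, with LPS/IFNγ for the last 4 h. Total RNA isolated; RT-qPCR by 2−ΔΔCt, fold change versus LPS/IFNγ control. Mean ± SD of 3–5 independent experiments.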

[5] = system: Lung; experiment: Antiinflammatory activity in C57bl/6 mouse precision-cut lung slices assessed as upregulation of LPS/IFNgamma-induced IL-1beta gene expression at 1 to 10 uM preincubated for 20 hrs followed by LPS/IFNgamma stimulation and measured after 4 hrs by RT-qPCR analysis relative to control; assay type: functional; conditions: dose 1-10 µM; time 24 hrs
Outline: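 PCLS, 250 μm thick, cut from agarose-filled lungs of male C57bl/6 mice (24–28 g, 8–10 weeks). Three slices per well at 37 °C, 5% CO2. Slices received RGFP966 at 1 and 10 μM final for 20 h, with 10 ng/ml LPS and 10 ng/ml IFNγ stimulation. RNA isolated; RT-qPCR fold change versus LPS/IFNγ control by 2−ΔΔCt. Mean ± SD, n = 3–5.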

[6] = target: T1, Histone deacetylase 3 (Mus musculus) (UniProt O88895); experiment: Inhibition of HDAC3 in mouse RAW-Blue cells assessed as reduction in LPS/IFNgamma-induced NF-kappaB p65 transcriptional activity preincubated for 16 hrs followed by LPS/IFNgamma stimulation and measured after 4 hrs by SEAP reporter gene assay; assay type: cell-based; conditions: time 20.0 hrs
T1 sequence (whole entry): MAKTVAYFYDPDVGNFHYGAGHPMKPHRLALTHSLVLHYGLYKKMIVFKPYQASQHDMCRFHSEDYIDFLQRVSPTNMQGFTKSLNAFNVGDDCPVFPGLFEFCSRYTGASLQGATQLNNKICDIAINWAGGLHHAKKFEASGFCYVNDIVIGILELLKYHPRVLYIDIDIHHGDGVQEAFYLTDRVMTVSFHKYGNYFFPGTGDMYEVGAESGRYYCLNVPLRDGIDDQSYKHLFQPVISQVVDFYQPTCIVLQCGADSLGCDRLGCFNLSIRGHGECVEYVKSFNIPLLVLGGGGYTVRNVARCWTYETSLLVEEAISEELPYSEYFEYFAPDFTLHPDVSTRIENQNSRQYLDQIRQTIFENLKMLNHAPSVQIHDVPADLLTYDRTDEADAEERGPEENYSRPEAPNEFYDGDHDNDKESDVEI
Outline: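 RAW-Blue cells (RAW 264.7-derived, stably expressing an NF-κB/AP-1-inducible secreted embryonic alkaline phosphatase) exposed to inhibitor for 20 h total, with 10 ng/ml LPS plus 10 ng/ml IFNγ added for the final 4 h. Supernatant mixed with QUANTI-Blue medium, 37 °C 1–2 h in the dark, absorbance 630 nm; reported as % of control.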

[7] = target: T1, Histone deacetylase 3 (Mus musculus); experiment: Inhibition of HDAC3 in mouse RAW264.7 cells assessed as effect on LPS/IFNgamma-induced NF-kappaB p65 nuclear translocation preincubated for 20 hrs followed by LPS/IFNgamma stimulation and measured after 1 hr by Western blot analysis; assay type: cell-based
Outline: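 After 20 h inhibitor then 1 h LPS/IFNγ, RAW 264.7 cells fractionated into nuclear and cytosolic parts and immunoblotted for NF-κB p65; PARP-1 and β-actin as internal controls; densitometry as fold change versus LPS/IFNγ-treated control; 4 independent experiments, mean ± SD.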

[8] = system: RAW264.7; experiment: Antiinflammatory activity in LPS/IFNgamma-stimulated mouse RAW264.7 cells assessed as effect on HDAC2 mRNA expression preincubated for 20 hrs followed by LPS/IFNgamma stimulation and measured after 4 hrs by RT-qPCR analysis; assay type: functional, cell-based; conditions: time 24.0 hrs
[9] = system: RAW264.7; experiment: Antiinflammatory activity in LPS/IFNgamma-stimulated mouse RAW264.7 cells assessed as effect on NF-kappaB p65 mRNA expression preincubated for 20 hrs followed by LPS/IFNgamma stimulation and measured after 4 hrs by RT-qPCR analysis; assay type: functional, cell-based; conditions: time 24.0 hrs
[10] = system: RAW264.7; experiment: Antiinflammatory activity in LPS/IFNgamma-stimulated mouse RAW264.7 cells assessed as effect on IkappaBalpha expression preincubated for 20 hrs followed by LPS/IFNgamma stimulation and measured after 4 hrs by Western blot analysis; assay type: functional, cell-based; conditions: time 24.0 hrs
[11] = system: Lung; experiment: Antiinflammatory activity in C57bl/6 mouse precision-cut lung slices assessed as effect on LPS/IFNgamma-induced HDAC2 expression at 1 to 10 uM preincubated for 20 hrs followed by LPS/IFNgamma stimulation and measured after 4 hrs by Western blot analysis; assay type: functional, tissue-based; conditions: dose 1-10 µM, time 24.0 hrs
[12] = system: Lung; experiment: Antiinflammatory activity in C57bl/6 mouse precision-cut lung slices assessed as effect on LPS/IFNgamma-induced HDAC3 expression at 1 to 10 uM preincubated for 20 hrs followed by LPS/IFNgamma stimulation and measured after 4 hrs by Western blot analysis; assay type: functional, tissue-based; conditions: dose 1-10 µM, time 24.0 hrs
[13] = target: Histone deacetylase 1 (Mus musculus) (UniProt O09106); experiment: Effect on HDAC1 nuclear localization in LPS/IFNgamma-stimulated mouse RAW264.7 cells preincubated for 20 hrs followed by LPS/IFNgamma stimulation and measured after 1 hr by Hoechst staining based confocal laser scanning microscopy; assay type: cell-based
Histone deacetylase 1 (Mus musculus), sequence (O09106 whole entry): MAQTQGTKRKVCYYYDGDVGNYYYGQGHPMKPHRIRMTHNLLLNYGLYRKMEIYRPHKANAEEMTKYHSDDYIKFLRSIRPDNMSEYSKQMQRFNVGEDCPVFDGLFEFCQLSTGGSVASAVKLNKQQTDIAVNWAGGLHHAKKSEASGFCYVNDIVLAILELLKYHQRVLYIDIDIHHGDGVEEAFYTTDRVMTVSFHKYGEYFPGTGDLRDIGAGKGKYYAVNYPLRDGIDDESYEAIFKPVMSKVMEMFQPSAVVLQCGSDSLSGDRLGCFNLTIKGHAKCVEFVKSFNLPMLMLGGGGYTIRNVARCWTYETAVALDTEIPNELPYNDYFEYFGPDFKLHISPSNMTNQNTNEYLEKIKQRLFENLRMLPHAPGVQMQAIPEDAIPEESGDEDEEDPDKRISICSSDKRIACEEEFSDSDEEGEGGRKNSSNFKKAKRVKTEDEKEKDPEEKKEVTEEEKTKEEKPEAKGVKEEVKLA
Outline: (§2)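 RAW 264.7 cells at 20,000 cells/cm2 received 1 μM RGFP966 for 20 h, then 1 h LPS/IFNγ. Fixed in 4% formaldehyde, permeabilized with 0.25% Triton X-100, blocked with 5% BSA. Primary antibodies 2 h at 4 °C, AlexaFluor secondaries 1 h, Hoechst nuclear stain. Confocal imaging at 630×; 4 independent experiments.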

[14] = target: Histone deacetylase 2 (Mus musculus) (UniProt P70288); experiment: Effect on HDAC2 nuclear localization in LPS/IFNgamma-stimulated mouse RAW264.7 cells preincubated for 20 hrs followed by LPS/IFNgamma stimulation and measured after 1 hr by Hoechst staining based confocal laser scanning microscopy; assay type: cell-based; outline: as §2
Histone deacetylase 2 (Mus musculus), sequence (P70288 whole entry): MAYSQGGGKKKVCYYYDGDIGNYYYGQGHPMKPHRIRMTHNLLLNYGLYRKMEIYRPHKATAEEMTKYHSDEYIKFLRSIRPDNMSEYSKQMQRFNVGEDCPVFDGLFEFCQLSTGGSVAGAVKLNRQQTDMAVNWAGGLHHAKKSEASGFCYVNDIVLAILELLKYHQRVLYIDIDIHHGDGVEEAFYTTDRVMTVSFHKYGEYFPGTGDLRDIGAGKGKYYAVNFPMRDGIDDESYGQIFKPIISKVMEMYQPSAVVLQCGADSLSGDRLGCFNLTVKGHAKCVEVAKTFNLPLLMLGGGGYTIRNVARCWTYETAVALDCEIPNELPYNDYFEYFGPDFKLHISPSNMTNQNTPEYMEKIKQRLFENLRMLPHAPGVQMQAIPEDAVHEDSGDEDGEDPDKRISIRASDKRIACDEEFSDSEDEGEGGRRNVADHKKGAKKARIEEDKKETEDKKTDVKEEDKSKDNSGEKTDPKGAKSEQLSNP

For Nc1cc(F)ccc1NC(=O)/C=C/c1cnn(C/C=C/c2ccccc2)c1, the Activity [1] was “Non-Toxic”, the Activity [2] was “inactive” and the Activity [3] was “inactive”. For the same compound, the Activity [4] was “inactive”, the “fold change (FC)” value [5] was greater than 2 and the inhibition [6] was “Active”. The inhibition [7] was “inactive”, the Activity [8] was “inactive” and the Activity [9] was “inactive”. For the same compound, the Activity [10] was “inactive”, the Activity [11] was “inactive” and the Activity [12] was “inactive”. For the same compound, the Activity [13] was “inactive” and the Activity [14] was “inactive”.
